Experimental data published in ChEMBL document CHEMBL1128377, “Novel inhibitors of potassium ion channels on human T lymphocytes” (J Med Chem, 1995).

Columns and labels:
[1] = target: T1, Potassium voltage-gated channel subfamily A member 3 (Homo sapiens, UniProt P22001); test: Inhibition of outward potassium currents (IKn) in human T-lymphocyte N-type potassium channels.; type: functional
How it was run: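 Whole-cell patch clamp held at -80 mV, with 150 ms steps to 30 mV once per minute and stabilization for >6 min. Test agent was perfused at one fixed concentration per cell for 6 min. The first pulse gave closed-channel block and the next gave open-channel block. Peak outward current was compared with predrug current as percent blocked. IC50 was fitted from n > 9 data points.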

[2] = target: T1, Potassium voltage-gated channel subfamily A member 3; test: Concentration inhibiting [125I]ChTX (charybdotoxin) binding to N-type potassium channel.
[3] = Inhibition of [3H]dofetilide binding to guinea pig cardiac potassium (K+) channels.; set-up: species or system Cavia porcellus
How it was run: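 Radioligand binding of [3H]dofetilide to guinea pig cardiac myocytes, run by a previously published method. The IC50 is reported as the mean of at least two determinations.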

[4] = Partition coefficient (logP) (HPLC); type: physicochemical; settings: octanol/water
[5] = Acid dissociation constant was determined; type: ADME
Cavia porcellus [6] = species on record: Cavia porcellus; test: Inhibition of [3H]dofetilide binding to cardiac potassium (K+) channels at 400 nM
Cavia porcellus [7] = species on record: Cavia porcellus; test: Inhibition of [3H]dofetilide binding to guinea pig cardiac myocytes potassium (K+) channels at 400 nM

T1 sequence (P22001 whole entry, the tested form may be a part): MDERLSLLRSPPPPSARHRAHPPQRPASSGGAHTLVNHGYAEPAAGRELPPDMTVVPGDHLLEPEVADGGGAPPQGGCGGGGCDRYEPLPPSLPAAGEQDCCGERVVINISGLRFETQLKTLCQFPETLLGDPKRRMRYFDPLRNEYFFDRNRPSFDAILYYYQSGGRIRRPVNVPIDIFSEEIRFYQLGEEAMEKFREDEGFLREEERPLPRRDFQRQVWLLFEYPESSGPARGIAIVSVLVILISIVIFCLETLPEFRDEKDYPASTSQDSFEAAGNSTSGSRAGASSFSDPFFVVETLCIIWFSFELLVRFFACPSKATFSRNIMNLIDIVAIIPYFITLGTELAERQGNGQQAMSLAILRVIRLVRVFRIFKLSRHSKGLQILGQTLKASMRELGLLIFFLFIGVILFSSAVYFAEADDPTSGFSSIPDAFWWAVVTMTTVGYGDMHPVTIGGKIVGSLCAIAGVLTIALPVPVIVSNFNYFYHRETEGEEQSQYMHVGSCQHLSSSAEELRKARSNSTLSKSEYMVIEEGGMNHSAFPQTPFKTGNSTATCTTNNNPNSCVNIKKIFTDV

Row | SMILES | IC50 [1] [nM] | IC50 [2] [nM] | IC50 [3] [nM] | also measured
1 | CCCCC/N=c1\ccn(Cc2ccc(Cl)cc2)c2ccc(C(F)(F)F)cc12 | 213 | 340 | 140 | 
2 | CCCCCC/N=c1\ccn(Cc2ccccc2Cl)c2cc(Cl)ccc12 | 216 | 190 | 780 | 
3 | Clc1ccc(C/N=c2\ccn(Cc3ccccc3Cl)c3cc(Cl)ccc23)c(Cl)c1 | 259 | 550 | 2380 | 
4 | CCCCCC/N=c1\ccn(Cc2ccccc2)c2ccc(OC)cc12 | 267 | 47 | 680 | 
5 | CCCCCC/N=c1\ccn(Cc2ccc(OC)cc2)c2cc(Cl)ccc12 | 329 | 88 |  | 
6 | CCCCCC/N=c1\ccn(Cc2ccc(Cl)c(Cl)c2)c2cc(Cl)ccc12 | 231 | 310 | > 3500 | logP [4]: 4.64; pKa [5]: 11.5
7 | O=C(O)CC/N=c1\ccn(Cc2ccccc2Cl)c2cc(Cl)ccc12 |  | > 10000 |  | 
8 | CC(C)CCCC(C)/N=c1\ccn(Cc2ccccc2)c2cc(Cl)ccc12 (stereo not given) | 1680 | 817 | 175 | 
9 | Clc1ccc2/c(=N/C34CC5CC(CC(C5)C3)C4)ccn(Cc3ccccc3)c2c1 |  | 1170 | 157 | 
10 | CCCCCC/N=c1\ccn(Cc2ccccc2)c2c(OC)cccc12 |  |  | 210 | 
11 | CC(C)C/N=c1\ccn(Cc2ccccc2)c2cc(Cl)ccc12 |  | 206 | 2000 | 
12 | CCCCC/N=c1\ccn(Cc2ccccc2)c2cc(Cl)ccc12 | 250 |  | 1300 | 
13 | CCCCC/N=c1\ccn(Cc2ccc(Cl)cc2)c2c(F)cccc12 |  |  | 310 | 
14 | CCCCCC/N=c1\ccn(Cc2ccccc2)c2cc(Cl)ccc12 | 335 | 32 | 820 | pKa [5]: 11.5
15 | CCCCCCOc1ccc(Cc2ccccc2)c2ccccc12 |  | > 5000 |  | 
16 | CCC/N=c1\ccn(Cc2ccccc2)c2cc(Cl)ccc12 | 3160 | 544 |  | 
17 | CCN(CC)CC/N=c1\ccn(Cc2ccccc2Cl)c2cc(Cl)ccc12 |  |  | 57 | 
18 | C[N+](C)(C)CCC/N=c1\ccn(Cc2ccccc2Cl)c2cc(Cl)ccc12 | > 10000 | > 30000 |  | 

Row | SMILES | IC50 [1] [nM] | IC50 [2] [nM] | IC50 [3] [nM] | also measured
19 | CCCCC/N=c1\ccn(C2CCc3ccccc32)c2cc(Cl)ccc12 (stereo not given) |  | 2300 | 870 | 
20 | CCCCCCNc1cc[n+](-c2ccccc2)c2c(-c3ccccc3)cccc12 |  | 930 |  | logP [4]: 3.89; pKa [5]: 9.58
21 | CCCCCC/N=c1\ccn(Cc2ccccc2)c2ccccc12 | 1050 | 164 |  | 
22 | CCCCCCNc1cc[n+](C)c2c(-c3ccccc3)cccc12 | 602 | 240 | 223 | 
23 | CCCCCCOc1cc[n+](Cc2ccccc2)c2cc(Cl)ccc12 |  | 828 |  | logP [4]: 3.62; pKa [5]: 11.2
24 | CCCCCCCC/N=c1\ccn(Cc2ccccc2)c2cc(Cl)ccc12 | 351 | 280 | 2400 | 
25 | CCCCCCC/N=c1\ccn(Cc2ccccc2)c2cc(Cl)ccc12 | 249 | 117 | 2500 | 
26 | CNCCC/N=c1\ccn(Cc2cccc(Cl)c2)c2cc(Cl)ccc12 |  | > 30000 |  | 
27 | CCCC/N=c1\ccn(Cc2ccccc2)c2cc(Cl)ccc12 | 2620 | 198 |  | inhibition (Cavia porcellus [6]): 24%
28 | CCCCC/N=c1\ccn(Cc2ccc(Cl)cc2)c2ccc(OC)cc12 |  |  | 1990 | 
29 | Clc1ccc(/N=c2\ccn(Cc3ccccc3Cl)c3cc(Cl)ccc23)c(Cl)c1 | > 10000 | > 30000 | > 30000 | 
30 | C/N=c1\ccn(Cc2ccccc2)c2cc(Cl)ccc12 |  | > 5000 |  | inhibition (Cavia porcellus [7]): 24%
31 | N=c1ccn(Cc2ccccc2)c2cc(Cl)ccc12 |  | > 8000 |  | 
32 | CCCC/N=c1\ccn(CCCc2ccccc2)c2cc(Cl)ccc12 |  | 471 |  | logP [4]: 3.82; pKa [5]: 11.4
33 | CCCCCC/N=c1\ccn(Cc2ccc(Cl)cc2)c2cc(Cl)ccc12 |  | 100 | 3230 | 
34 | CCCCCCNc1cc[n+](-c2ccccc2)c2c(-c3ccccc3)cc(OC)cc12 |  | 240 |  | logP [4]: 3.73
35 | CCCCC/N=c1\ccn(Cc2ccc(Cl)cc2)c2cc(C(F)(F)F)ccc12 |  | 239 | 90 | 
